Measurements reported in ChEMBL document CHEMBL3822360, “Synthesis of new thiazolo-celecoxib analogues as dual cyclooxygenase-2/15-lipoxygenase inhibitors: Determination of regio-specific different pyrazole cyclization by 2D NMR” (Eur J Med Chem, 2016).

Tests used:
Rattus norvegicus [1] = test: Ulcerogenicity in Wistar albino rat assessed as damage in gastric mucosa at 30.9 umol/kg, po qd for 3 days measured 1 hr post last dose; assay type: toxicity, organism-based; conditions: in vivo
Summary of the method: (§1)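 Rats were fasted 18 h, then dosed orally once daily for 3 consecutive days. Compounds were given in DMSO; controls received 10% aqueous DMSO (v/v). Ulcer index is the sum of % ulcer incidence/10, mean number of ulcers per stomach and mean ulcer severity. Values are mean ± SEM.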

Rattus norvegicus [2] = test: Anti-inflammatory activity against Wistar albino rat model of carrageenan-induced paw edema assessed as reduction in paw thickness at 15 mg/kg, po measured after 2 hrs relative to control; assay type: functional
Summary of the method: (§2)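 Adult male Wistar albino rats (100–150 g) were housed under a 12 h light cycle at 27 ± 2 °C with food and water. Paw edema was induced with carrageenan after oral dosing. […] Values are mean ± SEM, n = 5.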

Rattus norvegicus [3] = test: Anti-inflammatory activity in Wistar albino rat assessed as inhibition of carrageenan-induced paw edema 15 mg/kg, po measured after 4 hrs relative to control; assay type: functional; summary of the method: as §2
[4] = molecular target: T1, Prostaglandin G/H synthase 1 (Ovis aries, UniProt P05979); test: Inhibition of ovine COX-1 assessed as reduction in PGF2-alpha formation using arachidonic acid as substrate by enzyme immunoassay
T1 sequence (P05979 whole entry): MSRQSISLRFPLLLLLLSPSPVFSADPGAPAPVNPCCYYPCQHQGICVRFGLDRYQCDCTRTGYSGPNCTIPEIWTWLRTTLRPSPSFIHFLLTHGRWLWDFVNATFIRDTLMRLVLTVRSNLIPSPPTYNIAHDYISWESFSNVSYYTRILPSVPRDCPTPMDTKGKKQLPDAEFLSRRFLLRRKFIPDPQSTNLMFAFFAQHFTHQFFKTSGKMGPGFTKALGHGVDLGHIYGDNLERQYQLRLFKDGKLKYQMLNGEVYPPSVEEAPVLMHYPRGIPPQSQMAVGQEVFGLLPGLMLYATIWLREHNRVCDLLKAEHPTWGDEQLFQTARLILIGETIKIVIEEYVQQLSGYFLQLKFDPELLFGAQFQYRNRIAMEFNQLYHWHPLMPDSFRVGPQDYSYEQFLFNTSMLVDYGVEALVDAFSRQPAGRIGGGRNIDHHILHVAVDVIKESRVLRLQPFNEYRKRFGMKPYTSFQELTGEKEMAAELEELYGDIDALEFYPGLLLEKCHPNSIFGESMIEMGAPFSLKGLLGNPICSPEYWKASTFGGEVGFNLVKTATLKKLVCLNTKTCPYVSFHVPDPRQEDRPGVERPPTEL

Rattus norvegicus [5] = test: Ulcerogenicity in Wistar albino rat assessed as damage in gastric mucosa at 50 mg/kg, po qd for 3 days measured 1 hr post last dose; assay type: toxicity, organism-based; conditions: in vivo; summary of the method: as §1
[6] = Inhibition of soybean 15-LOX using arachidonic acid as substrate by enzyme immunoassay; parameters: species or system Glycine max
Summary of the method: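 Soybean 15-LOX inhibition was measured with an EIA kit following the manufacturer's instructions, in 0.1 M Tris-HCl buffer, pH 7.4. Compounds were dissolved in minimal DMSO and diluted to final concentrations of 0.001–10 μM, including 1, 5 and 10 μM. IC50 (μM) is the mean of two determinations.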

Rattus norvegicus [7] = test: Anti-inflammatory activity in Wistar albino rat assessed as inhibition of carrageenan-induced paw edema at 50 mg/kg, po measured after 4 hrs relative to control; assay type: functional; summary of the method: as §2
Rattus norvegicus [8] = test: Anti-inflammatory activity in Wistar albino rat assessed as inhibition of carrageenan-induced paw edema at 50 mg/kg, po measured after 2 hrs relative to control; assay type: functional; summary of the method: as §2

Structure (SMILES)	IC50 [4] [µM]	IC50 [6] [µM]	UI (Rattus norvegicus [1])	inhibition in vivo at 15 mg/kg (Rattus norvegicus [2]) [%]	inhibition (INH) (Rattus norvegicus [3]) [%]	UI (Rattus norvegicus [5])	inhibition in vivo at 50 mg/kg (Rattus norvegicus [7]) [%]	inhibition in vivo at 50 mg/kg (Rattus norvegicus [8]) [%]
Cc1ccc(-c2cc(C(F)(F)F)nn2-c2ccc(S(N)(=O)=O)cc2)cc1 [CELECOXIB]			2.9	59.7	65.63			
Cc1nc(-c2ccccc2)sc1-c1ccnn1-c1ccc(S(=O)(=O)/N=C/N(C)C)cc1	8.7	7.68				2.93	51.6	53.2
COc1ccc(/C=C/C(=O)c2sc(-c3ccccc3)nc2C)cc1	8.6	7.4				4.08	46.9	43.8
COc1ccc([C@@H]2CC(c3sc(-c4ccccc4)nc3C)=NN2c2ccc(S(N)(=O)=O)cc2)cc1	6.8	5.9				3.79	42.2	37.1
C/C(=N\Nc1ccc(S(C)(=O)=O)cc1)c1sc(-c2ccccc2)nc1C	5.4	6.35				3.87	28.1	27.4
Cc1nc(-c2ccccc2)sc1-c1ccnn1-c1ccc(S(N)(=O)=O)cc1	9.8	8.68				2.48	54.7	54.8
C/C(=N\Nc1ccc(S(N)(=O)=O)cc1)c1sc(-c2ccccc2)nc1C	9.8	8.6				2.65	37.1	33.9
Cc1nc(-c2ccccc2)sc1-c1ccnn1-c1ccc(S(C)(=O)=O)cc1	10.3	7.49				4.35	48.4	46.8

Second part, led by results:

IC50 [4] [µM]	IC50 [6] [µM]	Structure (SMILES)	UI (Rattus norvegicus [1])	inhibition in vivo at 15 mg/kg (Rattus norvegicus [2]) [%]	inhibition (INH) (Rattus norvegicus [3]) [%]	UI (Rattus norvegicus [5])	inhibition in vivo at 50 mg/kg (Rattus norvegicus [7]) [%]	inhibition in vivo at 50 mg/kg (Rattus norvegicus [8]) [%]
5.8	4.71	COc1ccc([C@@H]2CC(c3sc(-c4ccccc4)nc3C)=NN2c2ccc(S(C)(=O)=O)cc2)cc1				3.83	28.1	27.5
4.8	3.98	Cc1nc(-c2ccccc2)sc1-c1cc(C(F)(F)F)nn1-c1ccc(S(C)(=O)=O)cc1				2.78	51.6	53.2
6.3	5.41	Cc1nc(-c2ccccc2)sc1-c1cc(C(F)(F)F)nn1-c1ccc(S(N)(=O)=O)cc1				2.67	57.8	53.2
	5.64	Cc1ccc(Cl)c(Nc2ccccc2C(=O)O)c1Cl [MECLOFENAMATE SODIUM]						
